Results: ChEMBL document CHEMBL1961794, “Regulation of circadian behaviour and metabolism by synthetic REV-ERB agonists” (Nature, 2012)
The source made the active and inactive calls. The rule behind the calls is not given here.

What was measured:
[1] = target: Peroxisome proliferator-activated receptor delta (Homo sapiens) (UniProt Q03181); test: Effect on PPARD(NR1C2) dependent reporter activity in HEK293 cells at 20 uM; assay type: cell-based
How it was run: (§1)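 Specificity panel covering all 48 human nuclear receptors. HEK293 cells cotransfected with Gal4 DNA-binding domain–nuclear receptor fusions and a luciferase reporter. Compound tested at a single 20 μM concentration. Mean ± s.e.m., n=3.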

[2] = target: Nuclear receptor subfamily 2 group F member 6 (Homo sapiens) (UniProt P10588); test: Effect on EAR2(NR2F6) dependent reporter activity in HEK293 cells at 20 uM; assay type: cell-based; how it was run: as §1
[3] = target: Nuclear receptor subfamily 5 group A member 2 (Homo sapiens) (UniProt O00482); test: Effect on CPF(NR5A2) dependent reporter activity in HEK293 cells at 20 uM; assay type: cell-based; how it was run: as §1
Chain of Nuclear receptor subfamily 5 group A member 2 (Homo sapiens) (O00482 whole entry): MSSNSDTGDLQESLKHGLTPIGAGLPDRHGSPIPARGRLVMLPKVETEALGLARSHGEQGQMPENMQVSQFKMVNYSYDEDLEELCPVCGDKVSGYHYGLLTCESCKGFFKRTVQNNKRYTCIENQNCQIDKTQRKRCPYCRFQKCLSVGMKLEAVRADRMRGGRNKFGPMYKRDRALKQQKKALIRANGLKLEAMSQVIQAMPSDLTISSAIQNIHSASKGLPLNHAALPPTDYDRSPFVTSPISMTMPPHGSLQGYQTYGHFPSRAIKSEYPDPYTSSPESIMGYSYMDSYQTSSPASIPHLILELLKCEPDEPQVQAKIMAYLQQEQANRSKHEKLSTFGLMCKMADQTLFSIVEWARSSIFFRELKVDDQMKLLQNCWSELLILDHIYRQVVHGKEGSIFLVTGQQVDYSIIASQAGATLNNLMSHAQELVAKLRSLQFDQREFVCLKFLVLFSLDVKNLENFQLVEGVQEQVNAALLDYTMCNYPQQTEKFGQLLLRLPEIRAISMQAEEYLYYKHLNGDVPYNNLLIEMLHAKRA

[4] = target: Thyroid hormone receptor beta (Homo sapiens) (UniProt P10828); test: Effect on THRB(NR1A2) dependent reporter activity in HEK293 cells at 20 uM; assay type: cell-based
How it was run: (§2)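 Cotransfection assay in HEK293 cells with Gal4 DNA-binding domain–nuclear receptor fusions, covering a panel of all 48 human nuclear receptors. Compounds were tested at 20 μM, with reporter luciferase as the read-out. Mean ± s.e.m., n=3.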

[5] = target: Retinoic acid receptor RXR-gamma (Homo sapiens) (UniProt P48443); test: Effect on RXRG(NR2B3) dependent reporter activity in HEK293 cells at 20 uM; assay type: cell-based; how it was run: as §1
[6] = target: Nuclear receptor subfamily 4 group A member 3 (Homo sapiens) (UniProt Q92570); test: Effect on NOR1(NR4A3) dependent reporter activity in HEK293 cells at 20 uM; assay type: cell-based; how it was run: as §1
[7] = target: Nuclear receptor subfamily 6 group A member 1 (Homo sapiens) (UniProt Q15406); test: Effect on GCNF(NR6A1) dependent reporter activity in HEK293 cells at 20 uM; assay type: cell-based; how it was run: as §1
Chain of Nuclear receptor subfamily 6 group A member 1 (Homo sapiens) (Q15406 whole entry): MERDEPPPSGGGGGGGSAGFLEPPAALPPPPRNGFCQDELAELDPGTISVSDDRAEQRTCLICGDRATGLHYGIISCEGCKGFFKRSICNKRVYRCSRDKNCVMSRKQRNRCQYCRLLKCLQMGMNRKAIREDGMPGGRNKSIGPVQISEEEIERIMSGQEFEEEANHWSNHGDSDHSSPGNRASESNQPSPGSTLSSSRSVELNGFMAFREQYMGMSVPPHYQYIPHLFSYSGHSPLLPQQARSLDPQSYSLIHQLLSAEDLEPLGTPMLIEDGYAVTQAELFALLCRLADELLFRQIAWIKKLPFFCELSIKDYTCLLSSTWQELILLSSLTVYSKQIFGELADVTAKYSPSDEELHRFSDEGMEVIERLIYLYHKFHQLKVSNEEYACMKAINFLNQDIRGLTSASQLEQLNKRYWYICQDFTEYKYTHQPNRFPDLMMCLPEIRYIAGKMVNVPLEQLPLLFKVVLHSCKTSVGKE

[8] = target: Mineralocorticoid receptor (Homo sapiens) (UniProt P08235); test: Effect on MCR(NR3C2) dependent reporter activity in HEK293 cells at 20 uM; assay type: cell-based; how it was run: as §1
[9] = target: Retinoic acid receptor RXR-beta (Homo sapiens) (UniProt P28702); test: Effect on RXRB(NR2B2) dependent reporter activity in HEK293 cells at 20 uM; assay type: cell-based; how it was run: as §1
[10] = target: Glucocorticoid receptor (Homo sapiens) (UniProt P04150); test: Effect on GCR(NR3C1) dependent reporter activity in HEK293 cells at 20 uM; assay type: cell-based; how it was run: as §1
Chain of Glucocorticoid receptor (Homo sapiens) (P04150 whole entry): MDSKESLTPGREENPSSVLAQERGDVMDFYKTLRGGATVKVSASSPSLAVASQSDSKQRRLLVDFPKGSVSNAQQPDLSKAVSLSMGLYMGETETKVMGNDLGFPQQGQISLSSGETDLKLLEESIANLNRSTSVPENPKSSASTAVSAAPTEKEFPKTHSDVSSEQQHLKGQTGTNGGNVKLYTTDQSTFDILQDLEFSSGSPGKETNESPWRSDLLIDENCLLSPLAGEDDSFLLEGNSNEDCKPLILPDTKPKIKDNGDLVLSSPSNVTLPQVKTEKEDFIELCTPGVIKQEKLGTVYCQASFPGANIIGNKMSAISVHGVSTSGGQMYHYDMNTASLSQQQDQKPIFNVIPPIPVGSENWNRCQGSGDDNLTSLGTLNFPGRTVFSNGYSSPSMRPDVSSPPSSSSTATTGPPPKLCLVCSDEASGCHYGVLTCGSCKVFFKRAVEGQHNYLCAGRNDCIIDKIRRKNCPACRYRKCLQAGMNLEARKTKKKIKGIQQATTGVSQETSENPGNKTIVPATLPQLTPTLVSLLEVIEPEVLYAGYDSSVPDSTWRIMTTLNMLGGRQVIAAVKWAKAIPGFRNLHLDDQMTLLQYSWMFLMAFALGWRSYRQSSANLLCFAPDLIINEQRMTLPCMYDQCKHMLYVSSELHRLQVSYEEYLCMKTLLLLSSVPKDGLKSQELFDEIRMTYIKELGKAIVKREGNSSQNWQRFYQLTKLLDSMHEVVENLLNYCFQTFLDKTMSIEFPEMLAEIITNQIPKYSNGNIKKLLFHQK

[11] = target: Peroxisome proliferator-activated receptor gamma (Homo sapiens) (UniProt P37231); test: Effect on PPARG(NR1C3) dependent reporter activity in HEK293 cells at 20 uM; assay type: cell-based; how it was run: as §1
[12] = target: Progesterone receptor (Homo sapiens) (UniProt P06401); test: Effect on PGR(NR3C3) dependent reporter activity in HEK293 cells at 20 uM; assay type: cell-based; how it was run: as §1
[13] = target: Estrogen receptor beta (Homo sapiens) (UniProt Q92731); test: Effect on ESR2(NR3A2) dependent reporter activity in HEK293 cells at 20 uM; assay type: cell-based; how it was run: as §1
Chain of Estrogen receptor beta (Homo sapiens) (Q92731 whole entry): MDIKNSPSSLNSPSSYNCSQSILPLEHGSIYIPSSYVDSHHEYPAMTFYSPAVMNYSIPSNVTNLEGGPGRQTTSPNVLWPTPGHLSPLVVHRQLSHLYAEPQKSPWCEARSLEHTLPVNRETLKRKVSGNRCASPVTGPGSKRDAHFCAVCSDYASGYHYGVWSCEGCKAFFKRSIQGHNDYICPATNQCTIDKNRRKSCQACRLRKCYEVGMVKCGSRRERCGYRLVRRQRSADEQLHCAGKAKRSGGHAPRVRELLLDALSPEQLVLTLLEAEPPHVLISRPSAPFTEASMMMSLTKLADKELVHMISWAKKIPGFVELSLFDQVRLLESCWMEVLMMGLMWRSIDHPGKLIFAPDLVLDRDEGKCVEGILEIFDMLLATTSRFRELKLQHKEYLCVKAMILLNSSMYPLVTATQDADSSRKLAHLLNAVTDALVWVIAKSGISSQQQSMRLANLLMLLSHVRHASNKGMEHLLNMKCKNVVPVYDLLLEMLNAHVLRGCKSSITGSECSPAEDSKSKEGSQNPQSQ

[14] = target: Retinoic acid receptor beta (Homo sapiens) (UniProt P10826); test: Effect on RARB(NR1B2) dependent reporter activity in HEK293 cells at 20 uM; assay type: cell-based; how it was run: as §1
[15] = target: Nuclear receptor subfamily 1 group I member 2 (Homo sapiens, UniProt O75469); test: Effect on PXR(NR1I2) dependent reporter activity in HEK293 cells at 20 uM; assay type: cell-based; settings: hek293, 20 µM; how it was run: as §1
[16] = target: Retinoic acid receptor gamma (Homo sapiens) (UniProt P13631); test: Effect on RARG(NR1B3) dependent reporter activity in HEK293 cells at 20 uM; assay type: cell-based; how it was run: as §1
[17] = target: Nuclear receptor subfamily 2 group C member 1 (Homo sapiens) (UniProt P13056); test: Effect on TR2(NR2C1) dependent reporter activity in HEK293 cells at 20 uM; assay type: cell-based; how it was run: as §2
Chain of Nuclear receptor subfamily 2 group C member 1 (Homo sapiens) (P13056 whole entry): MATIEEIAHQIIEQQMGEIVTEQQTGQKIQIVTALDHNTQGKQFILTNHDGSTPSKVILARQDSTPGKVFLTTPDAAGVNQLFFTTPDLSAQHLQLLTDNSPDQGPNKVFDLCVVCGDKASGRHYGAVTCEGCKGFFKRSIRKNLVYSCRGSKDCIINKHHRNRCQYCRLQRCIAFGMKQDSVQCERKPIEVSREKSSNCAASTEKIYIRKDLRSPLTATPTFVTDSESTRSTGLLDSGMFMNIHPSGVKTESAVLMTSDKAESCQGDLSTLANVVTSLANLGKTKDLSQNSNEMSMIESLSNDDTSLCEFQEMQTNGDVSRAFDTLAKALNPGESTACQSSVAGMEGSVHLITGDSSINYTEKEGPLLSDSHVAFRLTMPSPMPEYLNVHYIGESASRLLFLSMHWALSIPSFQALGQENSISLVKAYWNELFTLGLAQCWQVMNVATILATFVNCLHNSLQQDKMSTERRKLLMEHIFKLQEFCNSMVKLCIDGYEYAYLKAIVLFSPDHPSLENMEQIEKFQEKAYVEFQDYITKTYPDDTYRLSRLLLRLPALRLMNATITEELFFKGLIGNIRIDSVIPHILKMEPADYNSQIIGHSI

[18] = target: Nuclear receptor subfamily 0 group B member 1 (Homo sapiens) (UniProt P51843); test: Effect on DAX1(NR0B1) dependent reporter activity in HEK293 cells at 20 uM; assay type: cell-based; how it was run: as §1
Chain of Nuclear receptor subfamily 0 group B member 1 (Homo sapiens) (P51843 whole entry): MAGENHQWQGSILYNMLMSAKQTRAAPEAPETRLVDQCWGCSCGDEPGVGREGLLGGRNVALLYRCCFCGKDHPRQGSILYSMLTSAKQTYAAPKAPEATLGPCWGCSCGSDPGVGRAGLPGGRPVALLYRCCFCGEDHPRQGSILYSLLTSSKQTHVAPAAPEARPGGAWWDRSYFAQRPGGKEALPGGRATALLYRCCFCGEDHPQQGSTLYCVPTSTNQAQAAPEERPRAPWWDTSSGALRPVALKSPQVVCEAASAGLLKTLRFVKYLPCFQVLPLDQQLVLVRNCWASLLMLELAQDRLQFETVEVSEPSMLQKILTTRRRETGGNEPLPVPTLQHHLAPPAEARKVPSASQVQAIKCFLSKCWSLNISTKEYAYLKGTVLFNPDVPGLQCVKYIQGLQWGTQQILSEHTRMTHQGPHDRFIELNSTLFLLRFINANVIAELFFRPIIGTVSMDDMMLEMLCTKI

[19] = target: Estrogen-related receptor gamma (Homo sapiens) (UniProt P62508); test: Effect on ERR3(NR3B3) dependent reporter activity in HEK293 cells at 20 uM; assay type: cell-based; how it was run: as §1
Mus musculus [20] = test: Change in plasma glucose in diet-induced obese mice over 30 days at 100 mg/kg ip; assay type: functional, organism-based; design: dose 100 mg/kg; settings: C57BL/6
[21] = target: Vitamin D3 receptor (Homo sapiens) (UniProt P11473); test: Effect on VDR(NR1I1) dependent reporter activity in HEK293 cells at 20 uM; assay type: cell-based; how it was run: as §2
[22] = target: Oxysterols receptor LXR-beta (Homo sapiens) (UniProt P55055); test: Effect on LXRB(NR1H2) dependent reporter activity in HEK293 cells at 20 uM; assay type: cell-based; how it was run: as §1
Chain of Oxysterols receptor LXR-beta (Homo sapiens) (P55055 whole entry): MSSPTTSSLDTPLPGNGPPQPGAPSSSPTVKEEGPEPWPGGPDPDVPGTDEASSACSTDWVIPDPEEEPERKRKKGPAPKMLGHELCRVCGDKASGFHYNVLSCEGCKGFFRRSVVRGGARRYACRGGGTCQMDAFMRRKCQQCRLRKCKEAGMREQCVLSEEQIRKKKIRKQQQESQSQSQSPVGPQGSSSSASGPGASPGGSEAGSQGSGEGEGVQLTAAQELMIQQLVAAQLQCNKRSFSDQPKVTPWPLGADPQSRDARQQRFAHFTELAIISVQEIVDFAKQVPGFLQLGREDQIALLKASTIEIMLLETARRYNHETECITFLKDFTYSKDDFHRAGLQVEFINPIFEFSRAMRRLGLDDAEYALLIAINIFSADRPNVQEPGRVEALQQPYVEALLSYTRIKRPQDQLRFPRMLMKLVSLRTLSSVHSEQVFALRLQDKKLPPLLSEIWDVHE

Mus musculus [23] = test: Change in plasma triglycerides in diet-induced obese mice over 30 days at 100 mg/kg ip; assay type: functional, organism-based; design: dose 100 mg/kg; settings: C57BL/6
[24] = Plasma concentration after 8 hours at 100mg/kg ip dose (10mg/ml solution in 15% Cremophor); assay type: ADME, organism-based; settings: mouse, read-out: Conc_plasma
How it was run: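 Single 100 mg/kg i.p. dose given to mice as a 10 mg/ml solution in 15% Cremophor. Plasma drug concentration (μM) was measured at 2 and 8 h post-injection. Mean ± s.e.m., n=3.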

[25] = target: COUP transcription factor 2 (Homo sapiens) (UniProt P24468); test: Effect on TFCOUP2(NR2F2) dependent reporter activity in HEK293 cells at 20 uM; assay type: cell-based; how it was run: as §2
[26] = target: Hepatocyte nuclear factor 4-gamma (Homo sapiens) (UniProt Q14541); test: Effect on HNF4G(NR2A2) dependent reporter activity in HEK293 cells at 20 uM; assay type: cell-based; how it was run: as §1
[27] = target: Oxysterols receptor LXR-alpha (Homo sapiens) (UniProt Q13133); test: Effect on LXRA(NR1H3) dependent reporter activity in HEK293 cells at 20 uM; assay type: cell-based; how it was run: as §1
Chain of Oxysterols receptor LXR-alpha (Homo sapiens) (Q13133 whole entry): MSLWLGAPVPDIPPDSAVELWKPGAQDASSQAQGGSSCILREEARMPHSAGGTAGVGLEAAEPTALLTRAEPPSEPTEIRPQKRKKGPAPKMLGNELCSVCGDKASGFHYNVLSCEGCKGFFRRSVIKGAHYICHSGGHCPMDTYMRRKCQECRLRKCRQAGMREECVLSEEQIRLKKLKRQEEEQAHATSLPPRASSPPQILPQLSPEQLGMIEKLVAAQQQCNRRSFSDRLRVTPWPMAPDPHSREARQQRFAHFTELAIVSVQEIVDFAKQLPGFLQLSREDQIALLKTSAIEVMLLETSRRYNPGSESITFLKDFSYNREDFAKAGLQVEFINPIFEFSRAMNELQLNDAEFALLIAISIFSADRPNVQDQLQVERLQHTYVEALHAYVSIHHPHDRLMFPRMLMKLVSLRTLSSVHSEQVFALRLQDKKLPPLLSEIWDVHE

[28] = Plasma concentration after 2 hours at 10mg/kg ip dose (10mg/ml suspension in 10%DMSO/10%Tween80); assay type: ADME, organism-based; settings: mouse, read-out: Conc_plasma
How it was run: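 Mice received a single 10 mg/kg i.p. dose as a 10 mg/ml suspension in DMSO/Tween80/water (10/10/80). Plasma was sampled at 1, 2, 4 and 8 h post-injection and drug concentration reported in μM. Mean ± s.e.m., n=3.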

[29] = Decrease in wheel-running behavior in mice in constant darkness; assay type: functional; settings: Mus musculus
[30] = Brain concentration after 2 hours at 10mg/kg ip dose (10mg/ml suspension in 10%DMSO/10%Tween80); assay type: ADME, organism-based; settings: mouse, read-out: Conc_brain
How it was run: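 Mice given a single 10mg/kg i.p. dose as a 10mg/ml suspension in 10/10/80 DMSO/Tween80/water. Brain levels (μM) measured at 2h and 8h post injection, with plasma sampled at 1, 2, 4 and 8h. Mean ± s.e.m., n=3.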

Fibroblast = test: Inhibition of circadian oscillations in fibroblasts from Per2-luc transgenic mice; assay type: functional, cell-based; settings: Mus musculus
How it was run: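 Fibroblasts (MEFs) were isolated from Per2^luc transgenic mice and treated with 5 μM compound. Circadian oscillation amplitude was followed by continuous bioluminescence recording in two independent experiments.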

Mus musculus [31] = organism: Mus musculus; test: Inhibition of circadian oscillations in SCN explants from Per2-luc transgenic mouse; assay type: functional, tissue-based

Chain of Peroxisome proliferator-activated receptor delta (Homo sapiens) (Q03181 whole entry, the tested form may be a part): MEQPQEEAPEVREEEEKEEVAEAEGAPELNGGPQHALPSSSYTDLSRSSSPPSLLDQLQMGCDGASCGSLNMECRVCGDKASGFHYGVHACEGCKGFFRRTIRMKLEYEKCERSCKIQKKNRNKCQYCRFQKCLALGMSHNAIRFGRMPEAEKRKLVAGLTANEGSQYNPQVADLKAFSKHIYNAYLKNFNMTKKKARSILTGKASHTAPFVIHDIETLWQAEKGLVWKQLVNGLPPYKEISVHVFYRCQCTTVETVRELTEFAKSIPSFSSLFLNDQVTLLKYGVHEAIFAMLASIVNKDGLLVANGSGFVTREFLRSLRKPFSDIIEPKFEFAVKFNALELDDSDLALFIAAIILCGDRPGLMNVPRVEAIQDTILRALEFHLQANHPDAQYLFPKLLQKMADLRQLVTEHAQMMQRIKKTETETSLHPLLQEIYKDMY

Row | SMILES | inhibition [1] | inhibition [2] | inhibition [3] | inhibition [4] | inhibition [5] | inhibition [6] | inhibition [7] | inhibition [8] | inhibition [9] | inhibition [10] | inhibition [11] | inhibition [12] | inhibition [13] | inhibition [14] | Inhibition [15] | inhibition [16] | inhibition [17] | inhibition [18] | inhibition [19] | inhibition [21] | also measured
1 | CCOC(=O)N1CCC(CN(Cc2ccc(Cl)cc2)Cc2ccc([N+](=O)[O-])s2)C1 (configuration not stated) [SR9009] | inactive | inactive | inactive | inactive | inactive | inactive | inactive | inactive | inactive | inactive | inactive | inactive | inactive | inactive | Not Active | inactive | inactive | inactive | inactive | inactive | Plasma glucose (Mus musculus [20]): -19%; inhibition [22]: inactive; Plasma triglyceride (Mus musculus [23]): -12%; concentration at 8 h [24]: 1500 nM; inhibition [25]: inactive; inhibition [26]: inactive; inhibition [27]: inactive
2 | CCCCCNC(=O)N1CCC(CN(Cc2ccc(Cl)cc2)Cc2ccc([N+](=O)[O-])s2)C1 (configuration not stated) [SR9011] | inactive | inactive | inactive | inactive | inactive | inactive | inactive | inactive | inactive | inactive | inactive | inactive | inactive | inactive | Not Active | inactive | inactive | inactive | inactive | inactive | concentration at 2 h [28]: 530 nM; ED50 [29]: 56 mg/kg; concentration at 2 h [30]: 240 nM; Reduced_circadian_oscillation (Fibroblast): Active; inhibition [22]: inactive; concentration at 8 h [24]: 740 nM; inhibition [25]: inactive; inhibition [26]: inactive; inhibition [27]: inactive; Reduced_circadian_oscillation (Mus musculus [31]): Active
